What all share (type): in vivo, human
Data set [1] deals with healthy male subjects. Briefly: Treatment emergent adverse events, single dose study. The following applies: galantamine 16 mg oral.
Data set [2] deals with healthy male subjects. Briefly: VAS nausea, single dose. The following applies: healthy elderly males.
The nature of data set [3]: Plasma pharmacokinetics after single intranasal dose of Gln-1062. The following applies: for half-life / AUC(0-inf) / Cmax: male, human, inhaled or intranasal.
Data set [4] concerns healthy male subjects. Briefly: NeuroCart test battery, overall pharmacodynamic effects. The following applies: galantamine 16 mg oral; healthy elderly males. The method, boiled down:
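Double-blind study in healthy nonsmoking elderly men (cohorts 3–4, 12 on active drug). A single oral 16 mg dose was given at the same time as the other cohort treatments, with elderly double-placebo controls. Battery: N-back, Stroop, adaptive tracking, Bond–Lader VAS, pharmaco-EEG, eye movements, pupil size, body sway, face encoding/recognition and VVLT. Two baseline runs, then 1–6, 8 and 10 h post-dose. VVLT ran at 1 h 30 min only; face recognition predose and at 1 h 45 min. Analysis by mixed-model ANOVA with fixed factor treatment.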

In the case of `COc1ccc2c3c1O[C@H]1C[C@@H](O)C=C[C@@]31CCN(C)C2` [galantamine], in the data set with healthy male subjects [1], the “Cold sweat or hyperhidrosis, incidence” value is recorded as 33.3%. For the same molecule, in the data set on healthy male subjects [1] (healthy elderly males), the “Nausea, incidence” value came to 33.3%. Further, the “Diarrhea, incidence” value in the data set with healthy male subjects [1] (healthy elderly subjects) stood at 8.3%. For the same molecule, the “Vomiting, incidence” value in the data set with healthy male subjects [1] (healthy elderly subjects) was found to be 41.7%. Moreover, the “peak of nausea (VAS nausea), time after administration” value in the data set with healthy male subjects [2] was determined as 2 h. In addition, the half-life in data set [3] is roughly 10 h; in data set [3] (5.5 mg), 9.85 h; in data set [3] (11 mg), 7.94 h; in data set [3] (22 mg), 8.71 h; in data set [3] (33 mg) it was 9.24 h; in data set [3] (44 mg), 11.1 h. Moreover, the AUC(0-inf) in data set [3] (5.5 mg) is 268 ng·h/mL; in data set [3] (11 mg) it was 367 ng·h/mL; in data set [3] (22 mg) it was 799 ng·h/mL; in data set [3] (33 mg) it was 1190 ng·h/mL; in data set [3] (44 mg) it was 1530 ng·h/mL. Further, the Cmax was determined as 17.6 ng/mL in data set [3] (5.5 mg); 27.7 ng/mL in data set [3] (11 mg); 46.5 ng/mL in data set [3] (22 mg); 76.1 ng/mL in data set [3] (33 mg); 74.7 ng/mL in data set [3] (44 mg). Besides, the “Tmax for galantamine after administration of Gln-1062” value in data set [3] (over the Gln-1062 intranasal dose levels) was 2.3 to 4.7 h. The “pharmacodynamic effects compared with placebo” value with healthy male subjects [4] is “did not induce any measurable pharmacodynamic effects”.

Usually half-life stands for the time in which the quantity being followed falls by half. Low values mean fast loss, high ones slow loss. In general, AUC(0-inf) refers to the area under the concentration-time curve extrapolated to infinity. Read a high AUC(0-inf) as more exposure. One may read the Cmax as the highest concentration seen after dosing.

The values above are taken from publication PMC5644278 (Alzheimer's & Dementia : Translational Research & Clinical …, 2016).
